Reference: ChEMBL document CHEMBL1121938, “Hypocholesterolemic and antiaggregatory properties of 2-hydroxytetronic acid redox analogues an their relationship to clofibric acid” (1982)

How the values were obtained:
[1] = Effect of compound was measured on serum heparin-MnCl2 precipated ipoprotein Dawley rats at 0.2 mmol/kg dose(day+14).; assay type: functional
Method in brief: (§1)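 Cholesterol-fed male Sprague-Dawley rats, n = 6 per group, given compound or 0.25% methylcellulose orally twice daily for 14 days, and fasted 16-18 h before each bleed (days -1, +4, +7, +10, +14). Heparin-MnCl2 precipitable lipoprotein cholesterol was taken as serum total cholesterol minus α-lipoprotein cholesterol. It is reported as a ratio to α-LP cholesterol ± SD. Analysis was ANOVA with repeated measures and Duncan's test.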

Rattus norvegicus [2] = test: Effect of compound was measured on serum total triglycerides in male Dawley rats at the dose of 0.4 mmol/kg (day+10).; assay type: functional, organism-based
Method in brief: (§2)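 Serum triglycerides were measured with an enzymatic triglyceride reagent on a bichromatic analyzer. Rats were male Sprague-Dawley (180-210 g) fed a high-cholesterol diet, n = 6 per group, dosed orally twice daily for 14 days in 0.25% methylcellulose or vehicle. They were fasted 16-18 h before blood collection on days -1, +4, +7, +10 (orbital plexus, light ether) and +14 (aorta). Analysis was repeated-measures ANOVA with Duncan's test.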

Rattus norvegicus [3] = test: Effect of compound was measured on serum total cholesterol in male Dawley rats at the dose of 0.4 mmol/kg (day-1).; assay type: functional, organism-based
Method in brief: (§3)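 Serum total cholesterol was measured enzymatically on a bichromatic analyzer. Serum was separated after clotting on ice (2000g, 10 min), held at 4 °C and assayed within 48 h. Rats were male Sprague-Dawley on a high-cholesterol diet, n = 6, dosed orally twice daily for 14 days in 0.25% methylcellulose (1.0 mL/100 g). They were fasted 16-18 h before each bleed. Results are in mg/dL ± SD.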

Rattus norvegicus [4] = test: Effect of compound on liver CH levels in male Dawley rats at the dose of 0.4 mmol/kg; assay type: functional; design: unit: g/100 g wet liver
Method in brief: (§4)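 Male Sprague-Dawley rats (180-210 g) were kept on a high-cholesterol diet for 1 week before and throughout treatment. Groups of n = 6 received drug in 0.25% methylcellulose orally twice daily for 14 days, or vehicle. After a 16-18 h fast, livers were excised at day +14 and homogenized in 0.1 M Tris-HCl pH 7.2 with 1.15% KCl. Lipids were extracted from 25% w/v homogenate and reported as g/100 g wet liver ± SD; groups compared by ANOVA and Duncan's test.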

[5] = Effect of compound was measured on serum heparin-MnCl2 precipated ipoprotein Dawley rats at 0.4 mmol/kg dose(day+7).; assay type: functional; method in brief: as §1
Rattus norvegicus [6] = test: Effect of compound was measured on serum alpha-lipoprotein in male Dawley rats at the dose of 0.2 mmol/kg (day+4).; assay type: functional
Method in brief: (§5)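 Male Sprague-Dawley rats (180-210 g) fed a high-cholesterol diet for 1 week before and throughout dosing. Groups of n = 6 were dosed orally twice daily for 14 days in 0.25% methylcellulose, with vehicle controls. Rats were fasted 16-18 h before orbital bleeds on days -1, +4, +7 and +10, and by aortic exsanguination on day +14. Serum α-lipoprotein cholesterol was measured by polyanionic precipitation, in mg/dL ± SD.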

Rattus norvegicus [7] = test: Effect of compound was measured on serum total triglycerides in male Dawley rats at the dose of 0.4 mmol/kg (day+14).; assay type: functional, organism-based; method in brief: as §2
Rattus norvegicus [8] = test: Effect of compound on liver CH levels in male Dawley rats at the dose of 0.2 mmol/kg; assay type: functional; method in brief: as §4
Rattus norvegicus [9] = test: Effect of compound was measured on serum total cholesterol in male Dawley rats at the dose of 0.4 mmol/kg (day+10).; assay type: functional, organism-based; method in brief: as §3
[10] = Effect of compound was measured on serum heparin-MnCl2 precipated ipoprotein Dawley rats at 0.4 mmol/kg dose(day+4).; assay type: functional; method in brief: as §1
Rattus norvegicus [11] = test: Effect of compound was measured on serum alpha-lipoprotein in male Dawley rats at the dose of 0.4 mmol/kg (day+7).; assay type: functional; method in brief: as §5
Rattus norvegicus [12] = test: Effect of compound was measured on serum total triglycerides in male Dawley rats at the dose of 0.2 mmol/kg (day+10).; assay type: functional, organism-based; method in brief: as §2
Rattus norvegicus [13] = test: Effect of compound was measured on serum alpha-lipoprotein in male Dawley rats at the dose of 0.4 mmol/kg (day+4).; assay type: functional; method in brief: as §5
[14] = Effect of compound was measured on serum heparin-MnCl2 precipated ipoprotein Dawley rats at 0.4 mmol/kg dose(day+14).; assay type: functional; method in brief: as §1
[15] = Effect of compound was measured on serum heparin-MnCl2 precipated ipoprotein Dawley rats at 0.2 mmol/kg dose(day+10).; assay type: functional; method in brief: as §1
Rattus norvegicus [16] = test: Effect of compound was measured on serum alpha-lipoprotein in male Dawley rats at the dose of 0.2 mmol/kg (day+7).; assay type: functional; method in brief: as §5
Rattus norvegicus [17] = test: Effect of compound on liver TG levels in male Dawley rats at the dose of 0.4 mmol/kg; assay type: functional; design: unit: g/100 g wet liver; method in brief: as §4
[18] = Effect of compound was measured on serum heparin-MnCl2 precipated ipoprotein Dawley rats at 0.2 mmol/kg dose(day+4).; assay type: functional; method in brief: as §1
Rattus norvegicus [19] = test: Effect of compound was measured on serum alpha-lipoprotein in male Dawley rats at the dose of 0.2 mmol/kg (day+14).; assay type: functional; method in brief: as §5
Rattus norvegicus [20] = test: Effect of compound was measured on serum alpha-lipoprotein in male Dawley rats at the dose of 0.2 mmol/kg (day+10).; assay type: functional; method in brief: as §5
Rattus norvegicus [21] = test: Effect of compound was measured on serum alpha-lipoprotein in male Dawley rats at the dose of 0.4 mmol/kg (day+10).; assay type: functional; method in brief: as §5
Rattus norvegicus [22] = test: Effect of compound was measured on serum total cholesterol in male Dawley rats at the dose of 0.2 mmol/kg (day+4).; assay type: functional, organism-based; method in brief: as §3
Rattus norvegicus [23] = test: Effect of compound was measured on serum total triglycerides in male Dawley rats at the dose of 0.4 mmol/kg (day+7).; assay type: functional, organism-based; method in brief: as §2
Rattus norvegicus [24] = test: Effect of compound was measured on serum total triglycerides in male Dawley rats at the dose of 0.2 mmol/kg (day+14).; assay type: functional, organism-based; method in brief: as §2
Rattus norvegicus [25] = test: Effect of compound was measured on serum total cholesterol in male Dawley rats at the dose of 0.2 mmol/kg (day+14).; assay type: functional, organism-based; method in brief: as §3
Rattus norvegicus [26] = test: Effect of compound on liver TG levels in male Dawley rats at the dose of 0.2 mmol/kg; assay type: functional; method in brief: as §4
Rattus norvegicus [27] = test: Effect of compound was measured on serum total triglycerides in male Dawley rats at the dose of 0.2 mmol/kg (day-1).; assay type: functional, organism-based; method in brief: as §2
Rattus norvegicus [28] = test: Effect of compound was measured on serum total cholesterol in male Dawley rats at the dose of 0.4 mmol/kg (day+4).; assay type: functional, organism-based; method in brief: as §3
[29] = Effect of compound was measured on serum heparin-MnCl2 precipated ipoprotein Dawley rats at 0.2 mmol/kg dose(day-1).; assay type: functional; method in brief: as §1
Rattus norvegicus [30] = test: Effect of compound was measured on serum total cholesterol in male Dawley rats at the dose of 0.2 mmol/kg (day+10).; assay type: functional, organism-based; method in brief: as §3
[31] = Effect of compound was measured on serum heparin-MnCl2 precipated ipoprotein Dawley rats at 0.4 mmol/kg dose(day-1).; assay type: functional; method in brief: as §1
[32] = Effect of compound was measured on serum heparin-MnCl2 precipated ipoprotein Dawley rats at 0.4 mmol/kg dose(day+10).; assay type: functional; method in brief: as §1
Rattus norvegicus [33] = test: Effect of compound was measured on serum total triglycerides in male Dawley rats at the dose of 0.2 mmol/kg (day+4).; assay type: functional, organism-based; method in brief: as §2
[34] = Effect of compound on liver to body weight ratio in male Dawley rats at the dose of 0.4 mmol/kg; assay type: functional
Method in brief: (§6)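 Male Sprague-Dawley rats (180-210 g) were kept on a cholesterol-rich diet and dosed orally twice daily for 14 days in 0.25% methylcellulose; vehicle controls received the same; n = 6 per group. After a 16-18 h fast, rats were exsanguinated at day +14. Livers were removed, rinsed in ice-cold buffer, blotted and weighed, and related to body weight. Data were analysed by repeated-measures ANOVA with Duncan's multiple range test.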

Rattus norvegicus [35] = test: Effect of compound was measured on serum alpha-lipoprotein in male Dawley rats at the dose of 0.4 mmol/kg (day-1).; assay type: functional; method in brief: as §5
Rattus norvegicus [36] = test: Effect of compound was measured on serum total triglycerides in male Dawley rats at the dose of 0.4 mmol/kg (day-1); assay type: functional, organism-based; method in brief: as §2
Rattus norvegicus [37] = test: Effect of compound was measured on serum alpha-lipoprotein in male Dawley rats at the dose of 0.2 mmol/kg (day-1).; assay type: functional; method in brief: as §5
Rattus norvegicus [38] = test: Effect of compound was measured on serum total cholesterol in male Dawley rats at the dose of 0.4 mmol/kg (day+7).; assay type: functional, organism-based; method in brief: as §3
Rattus norvegicus [39] = test: Effect of compound was measured on serum total triglycerides in male Dawley rats at the dose of 0.4 mmol/kg (day+4); assay type: functional, organism-based; method in brief: as §2
Rattus norvegicus [40] = test: Effect of compound was measured on serum total cholesterol in male Dawley rats at the dose of 0.4 mmol/kg (day+14).; assay type: functional, organism-based; method in brief: as §3
Rattus norvegicus [41] = test: Effect of compound was measured on serum alpha-lipoprotein in male Dawley rats at the dose of 0.4 mmol/kg (day14).; assay type: functional; method in brief: as §5
[42] = Effect of compound on liver to body weight ratio in male Dawley rats at the dose of 0.2 mmol/kg; assay type: functional; method in brief: as §6
Rattus norvegicus [43] = test: Effect of compound was measured on serum total cholesterol in male Dawley rats at the dose of 0.2 mmol/kg (day+7).; assay type: functional, organism-based; method in brief: as §3
Rattus norvegicus [44] = test: Effect of compound was measured on serum total triglycerides in male Dawley rats at the dose of 0.2 mmol/kg (day+7).; assay type: functional, organism-based; method in brief: as §2
Rattus norvegicus [45] = test: Effect of compound was measured on serum total cholesterol in male Dawley rats at the dose of 0.2 mmol/kg (day-1).; assay type: functional, organism-based; method in brief: as §3
[46] = Effect of compound was measured on serum heparin-MnCl2 precipated ipoprotein Dawley rats at 0.2 mmol/kg dose(day+7).; assay type: functional; method in brief: as §1

O=C1C(O)=C(O)OC1c1ccc(Cl)cc1 (stereo unspecified)
Ratio [1]: 2.2 | Serum total triglycerides (Rattus norvegicus [2]): 139 mg/dL | serum total cholesterol (Rattus norvegicus [3]): 196 mg/dL | Liver CH levels (Rattus norvegicus [4]): 2.93 | Ratio [5]: 1.74 | Alpha-lipoprotein cholesterol (Rattus norvegicus [6]): 43.8 mg/dL | Serum total triglycerides (Rattus norvegicus [7]): 87.8 mg/dL | Liver CH levels (Rattus norvegicus [8]): 3.28 | serum total cholesterol (Rattus norvegicus [9]): 135 mg/dL | Ratio [10]: 2.79 | Alpha-lipoprotein cholesterol (Rattus norvegicus [11]): 46 mg/dL | Serum total triglycerides (Rattus norvegicus [12]): 193 mg/dL | Alpha-lipoprotein cholesterol (Rattus norvegicus [13]): 41.8 mg/dL | Ratio [14]: 1.39 | Ratio [15]: 3.33 | Alpha-lipoprotein cholesterol (Rattus norvegicus [16]): 42.5 mg/dL | Liver TG (Rattus norvegicus [17]): 5.08 | Ratio [18]: 3.72 | Alpha-lipoprotein cholesterol (Rattus norvegicus [19]): 48.5 mg/dL | Alpha-lipoprotein cholesterol (Rattus norvegicus [20]): 38.8 mg/dL | Alpha-lipoprotein cholesterol (Rattus norvegicus [21]): 52.2 mg/dL | serum total cholesterol (Rattus norvegicus [22]): 195 mg/dL | Serum total triglycerides (Rattus norvegicus [23]): 147 mg/dL | Serum total triglycerides (Rattus norvegicus [24]): 148 mg/dL | serum total cholesterol (Rattus norvegicus [25]): 145 mg/dL | Liver TG (Rattus norvegicus [26]): 4.82 | Serum total triglycerides (Rattus norvegicus [27]): 313 mg/dL | serum total cholesterol (Rattus norvegicus [28]): 154 mg/dL | Ratio [29]: 6.03 | serum total cholesterol (Rattus norvegicus [30]): 161 mg/dL | Ratio [31]: 3.96 | Ratio [32]: 1.75 | Serum total triglycerides (Rattus norvegicus [33]): 251 mg/dL | Ratio [34]: 3.6 | Alpha-lipoprotein cholesterol (Rattus norvegicus [35]): 39.7 mg/dL | Serum total triglycerides (Rattus norvegicus [36]): 193 mg/dL | Alpha-lipoprotein cholesterol (Rattus norvegicus [37]): 40.8 mg/dL | serum total cholesterol (Rattus norvegicus [38]): 125 mg/dL | Serum total triglycerides (Rattus norvegicus [39]): 167 mg/dL | serum total cholesterol (Rattus norvegicus [40]): 138 mg/dL | Alpha-lipoprotein cholesterol (Rattus norvegicus [41]): 61 mg/dL | Ratio [42]: 3.8 | serum total cholesterol (Rattus norvegicus [43]): 204 mg/dL | Serum total triglycerides (Rattus norvegicus [44]): 204 mg/dL | serum total cholesterol (Rattus norvegicus [45]): 276 mg/dL | Ratio [46]: 4.03
